Reference: ChEMBL document CHEMBL2311502, “Discovery of novel and ligand-efficient inhibitors of Plasmodium falciparum and Plasmodium vivax N-myristoyltransferase” (J Med Chem, 2013)
The source made the active and inactive calls. The calls are words filed in the database; no cut-off is given here.

Tests used:
[1] = test system: Plasmodium falciparum; experiment: Antiplasmodium activity against Chloroquine-sensitive later trophozoite form of Plasmodium falciparum 3D7 assessed as parasite growth inhibition after 48 hrs by FACS flow cytometric analysis; format: functional, organism-based; details: 3D7, 48 h
[2] = biological target: Glycylpeptide N-tetradecanoyltransferase 1 (Homo sapiens) (UniProt P30419); experiment: Inhibition of human NMT1
[3] = biological target: T1, Glycylpeptide N-tetradecanoyltransferase (Plasmodium falciparum (isolate 3D7), UniProt Q8ILW6); experiment: Binding affinity to Plasmodium falciparum NMT using GSNKSKPKDASQRRR-NH2 as substrate after 10 to 20 mins by CPM fluorescence assay
T1 sequence (Q8ILW6 whole entry): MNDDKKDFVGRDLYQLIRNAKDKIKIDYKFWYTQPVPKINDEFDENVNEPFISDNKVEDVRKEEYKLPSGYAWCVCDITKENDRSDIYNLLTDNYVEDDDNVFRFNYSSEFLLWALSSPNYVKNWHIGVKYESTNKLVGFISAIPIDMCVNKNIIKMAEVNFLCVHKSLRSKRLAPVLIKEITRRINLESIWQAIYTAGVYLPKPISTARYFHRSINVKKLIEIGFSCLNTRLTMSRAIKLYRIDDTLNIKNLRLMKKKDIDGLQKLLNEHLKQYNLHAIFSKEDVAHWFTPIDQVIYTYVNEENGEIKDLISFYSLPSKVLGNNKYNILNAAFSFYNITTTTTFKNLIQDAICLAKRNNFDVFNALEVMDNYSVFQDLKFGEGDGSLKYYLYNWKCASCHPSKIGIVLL
Summary of the method: (§1)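 Ki derived from enzyme IC50 by the Cheng–Prusoff equation, which corrects for the differing Michaelis constants of each NMT. Each IC50 is the mean of two or more determinations.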

[4] = Binding affinity to recombinant Plasmodium vivax NMT using GSNKSKPKDASQRRR-NH2 as substrate after 10 to 20 mins by CPM fluorescence assay; summary of the method: as §1
[5] = biological target: T2, Glycylpeptide N-tetradecanoyltransferase 1 (Homo sapiens, UniProt P30419); experiment: Binding affinity to human NMT1 after 10 to 20 mins by CPM fluorescence assay; summary of the method: as §1
T2 sequence (P30419 whole entry): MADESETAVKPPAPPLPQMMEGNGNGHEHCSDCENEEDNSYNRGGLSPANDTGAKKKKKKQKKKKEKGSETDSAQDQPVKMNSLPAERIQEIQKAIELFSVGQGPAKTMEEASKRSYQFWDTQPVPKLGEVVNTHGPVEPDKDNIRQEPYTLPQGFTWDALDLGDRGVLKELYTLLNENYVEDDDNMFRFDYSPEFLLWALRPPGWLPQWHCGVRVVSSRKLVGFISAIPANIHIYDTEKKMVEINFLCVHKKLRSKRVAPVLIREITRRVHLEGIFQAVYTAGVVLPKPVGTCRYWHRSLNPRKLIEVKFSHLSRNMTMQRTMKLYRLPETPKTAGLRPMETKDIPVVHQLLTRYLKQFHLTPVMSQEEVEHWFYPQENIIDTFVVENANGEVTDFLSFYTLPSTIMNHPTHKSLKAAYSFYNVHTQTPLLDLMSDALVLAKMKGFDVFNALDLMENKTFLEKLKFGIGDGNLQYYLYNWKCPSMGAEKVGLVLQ

Compound | EC50 [1] | inhibition activity call (active/not active) [2] | Ki [3] | Ki [4] | Ki [5]
O=C(NCc1ccccc1)c1sc2ccccc2c1OC1CCNCC1 | 8.1 µM | Active | 10.7 µM | 1.32 µM | 4.76 µM
COc1cccc(COC(=O)c2sc3ccccc3c2OC2CCNCC2)c1 | 2 µM | Active | 0.83 µM |  | 
CCOC(=O)c1oc2cccc(OC3CCNCC3)c2c1C |  | inactive | 13.6 µM | 14.9 µM | > 100 µM
O=C(OCc1ccccc1)c1sc2ccccc2c1OC1CCNCC1 | 4.2 µM | Active | 3.37 µM | 2.16 µM | 4.41 µM
CCOC(=O)c1oc2ccccc2c1OC1CCNCC1 | 61.4 µM | inactive | 4.47 µM | 1.74 µM | > 100 µM
CCOC(=O)c1sc2ccccc2c1OC1CCNCC1 | 14.6 µM | inactive | 1.3 µM | 1.32 µM | > 100 µM
COc1cccc(CNC(=O)c2sc3ccccc3c2OC2CCNCC2)c1 |  | inactive | > 100 µM | 2.7 µM | > 100 µM
